The source of these data is ChEMBL document CHEMBL2093137, “WHO-TDR NTD Screening”.

Each structure is given as a SMILES string. In brackets after ≈: the same amount, converted by molar mass.

Series [1] is described as follows: WHO-TDR: Cytotoxicity. Format: toxicity, cell-based. The conditions noted are these: human, MRC5 cells.
Series [2] has as its system Plasmodium falciparum K1. The series is described as follows: WHO-TDR: Malaria. Format: functional, organism-based, Homo sapiens. The note with it: Erythrocyte. An outline of the steps:
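Values are IC50 figures for antiplasmodial potency. They come from a whole-organism screen of 10,000 diverse Life Chemicals compounds against Plasmodium falciparum K1 growing inside human red blood cells, run by previously published standard procedures.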

For series [3], the system named is Trypanosoma cruzi. Kind of series: WHO-TDR: Chagas disease. The note with it: MRC5. It counts as functional, organism-based, Homo sapiens. An outline of the steps: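 Following previously published standard procedures, with a reference drug as positive control, a whole-organism assay was run on Trypanosoma cruzi Tulahuen CL2 beta-galactosidase strain amastigotes inside MRC-5SV2 human lung fibroblast host cells. The 10,000 compounds tested formed a diverse Life Chemicals library filtered for drug-likeness and reactive groups. Results are expressed as IC50 for antiparasitic potency.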

The subject of series [4] is Trypanosoma brucei brucei. Kind of series: WHO-TDR: Human African Trypanosomiasis (HAT). It counts as functional, organism-based. The note with it: Squib-427. An outline of the steps:
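Values are IC50 figures for antiparasitic potency. They come from a whole-organism screen of 10,000 diverse Life Chemicals compounds against bloodstream-form Trypanosoma brucei (Squib 427 strain).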

Series [5] deals with Leishmania infantum. The series is described as follows: WHO-TDR: Leishmaniasis. The note with it: Macrophage. It counts as functional, organism-based, Mus musculus. Put shortly: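 Values are IC50 figures for antiparasitic potency. They come from a whole-organism screen of a 10,000-compound diverse Life Chemicals library against Leishmania infantum MHOM/MA(BE)/67 amastigotes inside murine peritoneal macrophage host cells.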

The subject of series [6] is Schistosoma mansoni. Kind of series: WHO-TDR: Schistosomiasis. Also on record: concentration or dose not given beside the values. Format: functional. An outline of the steps:
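Larval and/or adult Schistosoma mansoni (Puerto Rican strain) were tested whole against 10,000 diverse compounds from Life Chemicals. The procedure was a previously published standard one, using a reference drug as positive control. Results are expressed as percent inhibition and IC50.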

Series [7] has as its system Onchocerca ochengi. The series is described as follows: WHO-TDR: Onchocerciasis. Format: functional. Also on record: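 at 12.5 µM on microfilariae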. An outline of the steps:
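Onchocerca ochengi or Onchocerca lienalis, animal pathogens used as surrogates for the human parasite, were screened as whole microfilariae against a 10,000-compound diverse library from Life Chemicals. The reported measures of activity are percent inhibition and IC50.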

For series [8], the system named is Brugia malayi. Kind of series: WHO-TDR: Lymphatic Filariasis. It counts as functional. Also on record: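 tested at 10 µM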. An outline of the steps: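 Percent inhibition and IC50 describe activity against Brugia malayi microfilariae in a whole-organism screen. The screen used previously published standard procedures with reference drugs as positive controls. Compounds came from a diverse Life Chemicals library of 10,000, filtered for drug-likeness and reactive groups.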

In the case of `Cc1c(Cl)cccc1-n1c(-c2ccc(F)cc2)cn2c3c(=O)n(C)c(=O)n(C)c3nc12`, the IC50 in series [1] was 6.43 µg/mL (≈ 14.7 µM); in series [2] it was 2.97 µg/mL (≈ 6.79 µM); in series [3], greater than 13.1 µg/mL; in series [4], 3.81 µg/mL (≈ 8.7 µM); in series [5], 4.25 µg/mL (≈ 9.71 µM). Further, the “% Inhibition” value in series [6] is listed as 0%; in series [7], 100%; in series [8], 20%.
Turning to `O=S(=O)(c1cccc(F)c1)N1CCN(c2ccc(Nc3cccnc3)nn2)CC1`, the IC50 in series [1] was 0.937 µg/mL (≈ 2.26 µM); in series [2], 5.44 µg/mL (≈ 13.1 µM); in series [3], greater than 12.4 µg/mL; in series [4], greater than 12.4 µg/mL; in series [5] it was 0.403 µg/mL (≈ 0.972 µM). Moreover, the “% Inhibition” value in series [6], in series [7] and in series [8] was 0% in each case.
Take `CCc1cccc2sc(NC(=O)C3CCCCN3S(C)(=O)=O)nc12` (configuration not stated): the IC50 was greater than 11 µg/mL in series [1]; greater than 11 µg/mL in series [2]; 3.8 µg/mL (≈ 10.3 µM) in series [3]; 3.09 µg/mL (≈ 8.4 µM) in series [4]; greater than 11 µg/mL in series [5]. For the same compound, the “% Inhibition” value in series [6] was found to be 0%; in series [7] it was 100%; in series [8] it was 0%.
For `COc1cc(C(=O)Nc2ccc3c(c2)N(C(=O)c2ccco2)CC3)cc(OC)c1OC`, the IC50 in series [1] was 2.08 µg/mL (≈ 4.91 µM); in series [2], 11.5 µg/mL (≈ 27.1 µM); in series [3], greater than 12.7 µg/mL; in series [4], greater than 12.7 µg/mL; in series [5] it was greater than 12.7 µg/mL. The results for the “% Inhibition” value in series [6], in series [7] and in series [8] were 16.7%, 100% and 0%, respectively.
For `O=C(CSC1=Nc2cccnc2Nc2ccccc21)Nc1ccc(F)c(F)c1`, the IC50 in series [1] is greater than 11.9 µg/mL; in series [2], 4.83 µg/mL (≈ 12.2 µM); in series [3] it was greater than 11.9 µg/mL; in series [4], greater than 11.9 µg/mL; in series [5], greater than 11.9 µg/mL. The “% Inhibition” value in series [6] turned out to be 0%; in series [7], 100%; in series [8], 0%.
Take `O=C(NCCNc1ccc(Nc2ccncc2)nn1)Nc1ccc(Cl)cc1`: the IC50 in series [1], in series [2], in series [3], in series [4] and in series [5] was greater than 11.5 µg/mL each time. In addition, the “% Inhibition” value worked out at 0% in series [6], 100% in series [7] and 0% in series [8].
Consider `CCOc1cccc2sc(N(CCCn3ccnc3)C(=O)c3cccs3)nc12`, for which the IC50 was 5.87 µg/mL (≈ 14.2 µM) in series [1]; 0.573 µg/mL (≈ 1.39 µM) in series [2]; 4.08 µg/mL (≈ 9.88 µM) in series [3]; 4.31 µg/mL (≈ 10.4 µM) in series [4]; greater than 13.5 µg/mL in series [5]. Besides, the “% Inhibition” value was 0% in series [6], 100% in series [7] and 0% in series [8].
In the case of `CCn1ccc(C(=O)Nc2ccc3nc(SC)sc3c2)n1`, the IC50 in series [1] was greater than 9.55 µg/mL; in series [2], 0.955 µg/mL (≈ 3 µM); in series [3], greater than 9.55 µg/mL; in series [4], greater than 9.55 µg/mL; in series [5] it was greater than 9.55 µg/mL. Besides, the results for the “% Inhibition” value in series [6], in series [7] and in series [8] were 0%, 100% and 0%, respectively.
With `O=C(c1ccc2c(c1)OCO2)C1C(=O)N(c2ccccc2)N=C1c1ccccc1` (configuration not stated), the IC50 in series [1] is 6.6 µg/mL (≈ 17.2 µM); in series [2], greater than 11.5 µg/mL; in series [3], greater than 11.5 µg/mL; in series [4], 3.32 µg/mL (≈ 8.63 µM); in series [5], greater than 11.5 µg/mL. For the same compound, the “% Inhibition” value is recorded as 0% in series [6], 100% in series [7] and 0% in series [8].
Regarding `O=C(Cc1ccc(Cl)cc1)NCCS(=O)(=O)N1CCN(Cc2ccccc2)CC1`, the IC50 in series [1], in series [2], in series [3], in series [4] and in series [5] was greater than 14.2 µg/mL in each case. In addition, the “% Inhibition” value came to 0% in series [6], 100% in series [7] and 20% in series [8].
On to `O=C(Nc1ccc(F)cc1)Nc1cccc(-c2ccc(N3CCCC3)nn2)c1`, for which the IC50 in series [1], in series [2], in series [3], in series [4] and in series [5] was greater than 11.3 µg/mL each time. Further, the “% Inhibition” value in series [6] came to 0%; in series [7], 100%; in series [8] it was 0%.
Turning to `O=C(Cc1csc(NC(=O)c2ccc(=O)[nH]c2)n1)NCc1cccs1`, the IC50 in series [1], in series [2], in series [3], in series [4] and in series [5] was greater than 11.2 µg/mL in each case. In addition, the “% Inhibition” value in series [6] was 100%; in series [7], 0%; in series [8] it was 20%.
Turning to `O=C(NCCNc1ccc(Nc2ccccn2)nn1)c1ccc(F)cc1`, the IC50 in series [1] was greater than 10.6 µg/mL; in series [2], 4.32 µg/mL (≈ 12.3 µM); in series [3], greater than 10.6 µg/mL; in series [4], greater than 10.6 µg/mL; in series [5] it was greater than 10.6 µg/mL. Besides, the “% Inhibition” value in series [6] is given as 0%; in series [7], 100%; in series [8], 0%.
With `O=c1ccc(-c2ccc(F)cc2)nn1CCCNS(=O)(=O)c1cc(F)ccc1F`, the IC50 is 3.28 µg/mL (≈ 7.74 µM) in series [1]; greater than 12.7 µg/mL in series [2]; greater than 12.7 µg/mL in series [3]; 4.24 µg/mL (≈ 10 µM) in series [4]; greater than 12.7 µg/mL in series [5]. For the same compound, the figures for the “% Inhibition” value in series [6], in series [7] and in series [8] were 0%, 100% and 0%, respectively.
Turning to `COc1ccc(C)c2sc(N(CCCn3ccnc3)C(=O)Cc3ccccc3)nc12`, the IC50 is 4.07 µg/mL (≈ 9.68 µM) in series [1]; 0.615 µg/mL (≈ 1.46 µM) in series [2]; 0.644 µg/mL (≈ 1.53 µM) in series [3]; 3.3 µg/mL (≈ 7.85 µM) in series [4]; greater than 13.7 µg/mL in series [5]. The “% Inhibition” value in series [6] is 0%; in series [7], 100%; in series [8], 0%.
Take `O=C(Nc1nnc(CCSc2ccccc2)o1)c1ccc(Cl)cc1`: the IC50 in series [1] is 3.41 µg/mL (≈ 9.49 µM); in series [2] it was greater than 10.8 µg/mL; in series [3], 3.77 µg/mL (≈ 10.5 µM); in series [4], 3.49 µg/mL (≈ 9.71 µM); in series [5] it was 3.49 µg/mL (≈ 9.71 µM). Further, the “% Inhibition” value in series [6] is listed as 0%; in series [7], 100%; in series [8], 0%.
For the compound `CCc1nnc(NS(=O)(=O)c2ccc(NC(=O)c3nc4ccccc4s3)cc2)s1`, the IC50 in series [1], in series [2], in series [3], in series [4] and in series [5] was greater than 13.4 µg/mL throughout. Moreover, the “% Inhibition” value in series [6] stood at 0%; in series [7] it was 100%; in series [8], 0%.
Turning to `COc1cccc(C(=O)N(CCCn2ccnc2)c2nc3c(C)c(C)ccc3s2)c1OC`, the IC50 in series [1] turned out to be 3.15 µg/mL (≈ 6.99 µM); in series [2], 1.28 µg/mL (≈ 2.85 µM); in series [3] it was 0.648 µg/mL (≈ 1.44 µM); in series [4] it was 1.34 µg/mL (≈ 2.97 µM); in series [5] it was 4.73 µg/mL (≈ 10.5 µM). The “% Inhibition” value came out at 0% in series [6], 100% in series [7] and 0% in series [8].
With `O=C(CSc1ccc(NC(=O)c2ccco2)nn1)Nc1ccccc1C(F)(F)F`, the IC50 in series [1], in series [2], in series [3], in series [4] and in series [5] was greater than 12.7 µg/mL throughout. In addition, the “% Inhibition” value is 0% in series [6], 100% in series [7] and 0% in series [8].

One may read the IC50 as the point on the concentration scale where inhibition reaches its midpoint. For orientation: % Inhibition means the percentage by which the read-out fell short of the control.
